Laboratory results: ChEMBL document CHEMBL1125313, “Analogs of Ac-CCK-7 incorporating dipeptide mimics in place of Met28-Gly29” (J Med Chem, 1992)
Starred links: 1 amine or outer side, 2 acyl side, 3 side chain; linkers in the order of their positions; H or OH if unused. Non-standard residues stand in square brackets, D forms with d. Residues, ends and D or L forms follow the SMILES beside them. Phe(4-SO3H) = N[C@@H](Cc1ccc(S(=O)(=O)O)cc1)C(=O)O; X3 = O=C(C[C@@H]1CCCC[C@@H]1N[*:1])[*:2]; X5 = O=C(C[C@H]1CCCC[C@@H]1N[*:1])[*:2]; X1 = Cc1c(N[*:1])cccc1C(=O)[*:2]; X4 = Cc1ccc(N[*:1])cc1C(=O)[*:2]; 3Abz = Nc1cccc(C(=O)O)c1; 4Abz = Nc1ccc(C(=O)O)cc1; CO = O=C([*:1])[*:2]; Ahx = NCCCCCC(=O)O; Ava = NCCCCC(=O)O; GABA = NCCCC(=O)O; βAla = NCCC(=O)O

Legend:
[1] = system: Rattus norvegicus; assay: Compound was evaluated for its ability to suppress food intake in one of two meal-fed rats after intraperitoneal administration of 320 ug/kg; type: functional
Procedure, shortened: (§1)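 Male Sprague-Dawley rats fed in one of two meal models, peptide ip. In "1-2-1" model, rats trained 4 days to eat ground chow 9–10 a.m. and 12–1 p.m., dosed 15 min before first meal, groups of 5–6. Or rats fasted 17 h overnight, given vehicle (100% DMSO) or peptide ip, 0.33 mL/kg, food weighed after 1 h, groups of 5–7. First-hour intake as % of control. ED50 from log-probit analysis; t-test versus controls.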

[2] = target: T1, Cholecystokinin receptor type A (Rattus norvegicus, UniProt P30551); assay: The compound was tested in vitro for inhibition of specific [3H]propionyl-CCK-8 binding to Cholecystokinin type A receptor in rat pancreatic membranes; type: cell membranes, Membrane
T1 sequence (P30551 whole entry): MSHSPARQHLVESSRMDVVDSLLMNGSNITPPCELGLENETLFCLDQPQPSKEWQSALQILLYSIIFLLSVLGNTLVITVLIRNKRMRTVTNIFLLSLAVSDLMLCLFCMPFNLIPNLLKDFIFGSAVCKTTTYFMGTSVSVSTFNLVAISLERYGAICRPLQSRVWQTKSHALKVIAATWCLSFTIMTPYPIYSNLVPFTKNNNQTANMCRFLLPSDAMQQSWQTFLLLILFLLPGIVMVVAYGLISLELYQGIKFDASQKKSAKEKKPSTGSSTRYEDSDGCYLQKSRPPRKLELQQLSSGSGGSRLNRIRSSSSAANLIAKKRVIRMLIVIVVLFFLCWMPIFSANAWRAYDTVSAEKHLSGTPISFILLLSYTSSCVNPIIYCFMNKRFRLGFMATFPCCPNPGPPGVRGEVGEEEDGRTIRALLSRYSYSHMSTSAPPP
Procedure, shortened: (§2)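 Fresh pancreas from fasted rats homogenized at 0 °C in 10 mM HEPES, 130 mM NaCl, 5 mM MgCl2, pH 7.4. Pellet (48000g) resuspended in same buffer plus PMSF and bacitracin, ~0.100 mg protein per 1 mL. Incubated 30 min at 25 °C with 0.15 nM (final) [propionyl-3H]CCK-8. Filtered on GF/B and counted. Nonspecific binding with 1 μM CCK-8. IC50 by log-probit; actives confirmed in duplicate.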

[3] = system: Rattus norvegicus; assay: Dose which caused 50% inhibition of the control intake was determined by log-probit analysis after intraperitoneal administration; type: functional; settings: ip; procedure, shortened: as §1
[4] = system: Rattus norvegicus; assay: Compound was evaluated for its ability to suppress food intake in one of two meal-fed rats after intraperitoneal administration of 32 ug/kg; type: functional; procedure, shortened: as §1
[5] = target: T2, Gastrin/cholecystokinin type B receptor (Bos taurus, UniProt P79266); assay: Inhibition of [3H]propionyl-CCK-8 binding to Cholecystokinin type B receptor in bovine striatum; type: tissue-based
T2 sequence (P79266 whole entry): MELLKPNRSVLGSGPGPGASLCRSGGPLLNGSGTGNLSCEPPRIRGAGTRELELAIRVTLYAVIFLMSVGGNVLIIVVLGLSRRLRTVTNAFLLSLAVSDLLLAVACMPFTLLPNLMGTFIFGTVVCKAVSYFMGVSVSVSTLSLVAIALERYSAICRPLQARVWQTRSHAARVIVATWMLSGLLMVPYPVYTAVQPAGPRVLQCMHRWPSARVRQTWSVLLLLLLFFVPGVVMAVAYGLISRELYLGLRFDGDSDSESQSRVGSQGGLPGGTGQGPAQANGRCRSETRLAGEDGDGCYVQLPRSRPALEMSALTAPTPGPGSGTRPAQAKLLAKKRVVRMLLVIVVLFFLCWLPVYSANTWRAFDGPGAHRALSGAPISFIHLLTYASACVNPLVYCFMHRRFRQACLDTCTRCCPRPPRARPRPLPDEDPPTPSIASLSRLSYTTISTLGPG
Procedure, shortened: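 Frozen bovine striatum homogenized at 0 °C in 10 mM HEPES, 130 mM NaCl, 5 mM MgCl2, pH 7.4. Pellet (48000g) resuspended in same buffer plus PMSF and bacitracin, ~0.26 mg protein per 2 mL. Incubated 30 min at 25 °C with 0.15 nM (final) [propionyl-3H]CCK-8. GF/B filtration, scintillation counting. Nonspecific binding with 1 μM CCK-8. IC50 by log-probit; actives confirmed in duplicate.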

[6] = target: T1, Cholecystokinin receptor type A; assay: The compound was tested in vitro for inhibition of specific [3H]propionyl-CCK-8 binding to cholecystokinin type A receptor in rat pancreatic membranes; type: cell membranes, Membrane; procedure, shortened: as §2
[7] = system: Rattus norvegicus; assay: Compound was evaluated for its ability to suppress food intake in one of two meal-fed rats after intraperitoneal administration of 10 ug/kg; type: functional; procedure, shortened: as §1
[8] = Dose which caused 50% inhibition of the control intake was determined by log-probit analysis after intraperitoneal administration (CCK-8 receptor); settings: Rattus norvegicus
[9] = system: Rattus norvegicus; assay: Compound was evaluated for its ability to suppress food intake in one of two meal-fed rats after intraperitoneal administration of 3 ug/kg; type: functional; procedure, shortened: as §1
[10] = system: Rattus norvegicus; assay: Compound was evaluated for its ability to suppress food intake in one of two meal-fed rats after intraperitoneal administration of […]; type: functional
[11] = system: Rattus norvegicus; assay: Compound was evaluated for its ability to suppress food intake in one of two meal-fed rats after intraperitoneal administration of 14 ug/kg; type: functional; procedure, shortened: as §1
[12] = system: Rattus norvegicus; assay: Compound was evaluated for its ability to suppress food intake in one of two meal-fed rats after intraperitoneal administration of 20 ug/kg; type: functional; procedure, shortened: as §1
[13] = system: Rattus norvegicus; assay: Compound was evaluated for its ability to suppress food intake in one of two meal-fed rats after intraperitoneal administration of 0.3 ug/kg; type: functional; procedure, shortened: as §1
[14] = system: Rattus norvegicus; assay: Compound was evaluated for its ability to suppress food intake in one of two meal-fed rats after intraperitoneal administration of 1240 ug/kg; type: functional; procedure, shortened: as §1

SMILES | Control [1] [%] | IC50 [2] [nM] | ED50 [3] [µmol/kg] | Control [4] [%] | IC50 [5] [nM] | IC50 [6] [nM] | Control [9] [%] | other results
CSCC[C@H](NC(=O)[C@H](Cc1c[nH]c2ccccc12)NC(=O)C[C@H]1CCCC[C@@H]1NC(=O)[C@H](Cc1ccc(S(=O)(=O)O)cc1)NC(=O)O)C(=O)N[C@@H](CC(=O)O)C(=O)N[C@@H](Cc1ccccc1)C(N)=O ({CO}-[Phe(4-SO3H)][X5]WMDF-NH2) | 90 | 165 | > 320 | – | – | – | – | –
CSCC[C@H](NC(=O)[C@H](Cc1c[nH]c2ccccc12)NC(=O)CNC(=O)[C@H](Cc1ccc(S(=O)(=O)O)cc1)NC(=O)O)C(=O)N[C@@H](CC(=O)O)C(=O)N[C@@H](Cc1ccccc1)C(N)=O ({CO}-[Phe(4-SO3H)]GWMDF-NH2) | – | – | – | 69 | 1300 | 1200 | – | –
CSCC[C@H](NC(=O)[C@H](Cc1ccc(S(=O)(=O)O)cc1)NC(=O)O)C(=O)NCC(=O)N[C@@H](Cc1c[nH]c2ccccc12)C(=O)N[C@@H](CCSC)C(=O)N[C@@H](CC(=O)O)C(=O)N[C@@H](Cc1ccccc1)C(N)=O ({CO}-[Phe(4-SO3H)]MGWMDF-NH2) | – | – | – | 6 | 4.4 | 0.6 | 81 | Control [7]: 36%; ED50 [8]: 7 µmol/kg
CSCC[C@H](NC(=O)[C@H](Cc1c[nH]c2ccccc12)NC(=O)C[C@@H]1CCCC[C@@H]1NC(=O)[C@H](Cc1ccc(S(=O)(=O)O)cc1)NC(=O)O)C(=O)N[C@@H](CC(=O)O)C(=O)N[C@@H](Cc1ccccc1)C(N)=O ({CO}-[Phe(4-SO3H)][X3]WMDF-NH2) | 80 | 161 | > 320 | – | 3.4 | – | – | –
CSCC[C@H](NC(=O)[C@H](Cc1c[nH]c2ccccc12)NC(=O)c1cccc(NC(=O)[C@H](Cc2ccc(S(=O)(=O)O)cc2)NC(=O)O)c1C)C(=O)N[C@@H](CC(=O)O)C(=O)N[C@@H](Cc1ccccc1)C(N)=O ({CO}-[Phe(4-SO3H)][X1]WMDF-NH2) | 5.9 | 2.7 | 24 | 44 | 0.91 | – | – | Control [10]: 104%; Control [11]: 58%
CSCC[C@H](NC(=O)[C@H](Cc1c[nH]c2ccccc12)NC(=O)CCCNC(=O)[C@H](Cc1ccc(S(=O)(=O)O)cc1)NC(=O)O)C(=O)N[C@@H](CC(=O)O)C(=O)N[C@@H](Cc1ccccc1)C(N)=O ({CO}-[Phe(4-SO3H)][GABA]WMDF-NH2) | 1 | – | – | 11 | 1.8 | 4.9 | 69 | Control [12]: 6%; Control [13]: 104%; ED50 [8]: 4.7 µmol/kg
CSCC[C@H](NC(=O)[C@H](Cc1c[nH]c2ccccc12)NC(=O)CCCCNC(=O)[C@H](Cc1ccc(S(=O)(=O)O)cc1)NC(=O)O)C(=O)N[C@@H](CC(=O)O)C(=O)N[C@@H](Cc1ccccc1)C(N)=O ({CO}-[Phe(4-SO3H)][Ava]WMDF-NH2) | 9 | – | – | 54 | 9 | 22 | 102 | –
CSCC[C@H](NC(=O)[C@H](Cc1c[nH]c2ccccc12)NC(=O)CCCCCNC(=O)[C@H](Cc1ccc(S(=O)(=O)O)cc1)NC(=O)O)C(=O)N[C@@H](CC(=O)O)C(=O)N[C@@H](Cc1ccccc1)C(N)=O ({CO}-[Phe(4-SO3H)][Ahx]WMDF-NH2) | 80 | – | – | – | 13 | 360 | – | –
CSCC[C@H](NC(=O)[C@H](Cc1c[nH]c2ccccc12)NC(=O)c1ccc(NC(=O)[C@H](Cc2ccc(S(=O)(=O)O)cc2)NC(=O)O)cc1)C(=O)N[C@@H](CC(=O)O)C(=O)N[C@@H](Cc1ccccc1)C(N)=O ({CO}-[Phe(4-SO3H)][4Abz]WMDF-NH2) | – | 1600 | > 1240 | – | 0.085 | – | – | Control [14]: 75%
CSCC[C@H](NC(=O)[C@H](Cc1c[nH]c2ccccc12)NC(=O)CCNC(=O)[C@H](Cc1ccc(S(=O)(=O)O)cc1)NC(=O)O)C(=O)N[C@@H](CC(=O)O)C(=O)N[C@@H](Cc1ccccc1)C(N)=O ({CO}-[Phe(4-SO3H)][βAla]WMDF-NH2) | – | – | – | 108 | 3600 | 10000 | – | –
CSCC[C@H](NC(=O)[C@H](Cc1c[nH]c2ccccc12)NC(=O)c1cccc(NC(=O)[C@H](Cc2ccc(S(=O)(=O)O)cc2)NC(=O)O)c1)C(=O)N[C@@H](CC(=O)O)C(=O)N[C@@H](Cc1ccccc1)C(N)=O ({CO}-[Phe(4-SO3H)][3Abz]WMDF-NH2) | 4 | 2.1 | 3 | 14 | 0.48 | – | 52 | –
CSCC[C@H](NC(=O)[C@H](Cc1c[nH]c2ccccc12)NC(=O)c1cc(NC(=O)[C@H](Cc2ccc(S(=O)(=O)O)cc2)NC(=O)O)ccc1C)C(=O)N[C@@H](CC(=O)O)C(=O)N[C@@H](Cc1ccccc1)C(N)=O ({CO}-[Phe(4-SO3H)][X4]WMDF-NH2) | 95 | 73 | > 320 | – | 5 | – | – | –
